Published values pooled from the literature.
Each line is one published result; the experiments were not run side by side.
Medium: plasma
Route: oral

COc1ccc([C@@H]2CN(C(=O)[C@@H](O)CO)C[C@@]2(C)[C@@H](C)O)cc1OC1CN(c2ccc(C)cn2)C1
AUC(0-inf) (human; 1.5 mg; single dose, healthy volunteers): 524 ng·h/mL

CCc1nc2c(C)cc(N3CCN(CC(=O)N4CC(O)C4)CC3)cn2c1N(C)c1nc(-c2ccc(F)cc2)c(C#N)s1
AUC(0-inf) (human; 300 mg; fed, healthy volunteers): 16400 ng·h/mL

CC(C)(Sc1ccncc1-c1ccc(C#N)c2ccccc12)C(=O)O
AUC(0-inf) (male human; 20 mg; single dose, fasted, healthy volunteers): 540 ng·h/mL

C[C@@]1(c2cc(NC(=O)c3ccc(C#N)cn3)ccc2F)C=CSC(N)=N1
AUC(0-inf) (human; 150 mg; single dose): 14500 ng·h/mL

Cn1cc(-c2ccc(S(=O)(=O)[C@@H]3C[C@@H](C(=O)NC4(C#N)CC4)N(C(=O)C4(C(F)(F)F)CC4)C3)c(C(F)(F)F)c2)cn1
AUC(0-inf) (human; 30 mg; single dose, fasted, healthy volunteers): 3240 ng·h/mL

CC(C)n1cc(C#N)c2cc(-n3cc(C(=O)O)cn3)ccc21
AUC(0-inf) (human; 25 mg; single dose, fasted, healthy volunteers): 5190 ng·h/mL

CO[C@H]1CC[C@H](N2C(=O)CNc3ncc(-c4ccc(C(C)(C)O)nc4)nc32)CC1
AUC(0-inf) (human; 45 mg; patients): 1690 ng·h/mL

CC(C)(O)c1ccccc1-c1ccc2[nH]c(/C=C/c3ccc(C(F)(F)F)cc3)nc2c1
AUC(0-inf) (male human; 10 mg; single dose, fasted): 2110 ng·h/mL
